Source: ChEMBL document CHEMBL1157909, “Targeting multiple chorismate-utilizing enzymes with a single inhibitor: validation of a three-stage design” (J Med Chem, 2010)
The source made the active and inactive calls. No cut-off for these calls is given here.

Assays:
[1] = molecular target: T1, Isochorismate synthase EntC (Escherichia coli K-12, UniProt P0AEJ2); test: Inhibition of Escherichia coli K12 IS expressed in Escherichia coli BL21(DE3) by spectrophotometry
T1 sequence (P0AEJ2 whole entry): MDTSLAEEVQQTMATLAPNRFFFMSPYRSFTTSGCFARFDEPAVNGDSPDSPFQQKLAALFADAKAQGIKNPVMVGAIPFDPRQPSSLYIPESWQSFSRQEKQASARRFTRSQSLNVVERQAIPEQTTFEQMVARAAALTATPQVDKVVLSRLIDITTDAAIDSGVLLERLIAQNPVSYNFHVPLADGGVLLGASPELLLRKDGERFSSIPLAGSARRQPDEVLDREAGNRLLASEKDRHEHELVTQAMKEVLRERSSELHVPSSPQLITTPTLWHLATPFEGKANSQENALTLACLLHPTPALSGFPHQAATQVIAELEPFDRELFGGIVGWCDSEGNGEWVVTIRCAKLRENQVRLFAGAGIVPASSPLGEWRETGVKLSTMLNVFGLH
Outline: (§1)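 Isochorismate synthase EntC (His-tagged, pET28a, BL21(DE3)) at 75 nM, coupled to excess EntB (2 μM) and 2 units LDH. Read-out was NADH oxidation at 340 nm, 25 °C. Buffer: 50 mM triethanolamine pH 7.8, 1 mM MgCl2 (saturating), 100 μM NADH. Inhibitor ranged 10 μM–8 mM; chorismate ranged 0.5–5 KM. Ki versus chorismate came from initial rates.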

[2] = molecular target: T2, Anthranilate synthase component 1 (Salmonella typhimurium (strain LT2 / SGSC1412 / ATCC 700720), UniProt P00898); test: Inhibition of Salmonella Typhimurium anthranilate synthase trpE:trpD […] coexpressing stop codon in trpD gene for encoding aminotransferase activity by spectrophotometry for enzyme-inhibitor complex; design: species or system Salmonella enterica subsp. enterica serovar Typhimurium
T2 sequence (P00898 whole entry): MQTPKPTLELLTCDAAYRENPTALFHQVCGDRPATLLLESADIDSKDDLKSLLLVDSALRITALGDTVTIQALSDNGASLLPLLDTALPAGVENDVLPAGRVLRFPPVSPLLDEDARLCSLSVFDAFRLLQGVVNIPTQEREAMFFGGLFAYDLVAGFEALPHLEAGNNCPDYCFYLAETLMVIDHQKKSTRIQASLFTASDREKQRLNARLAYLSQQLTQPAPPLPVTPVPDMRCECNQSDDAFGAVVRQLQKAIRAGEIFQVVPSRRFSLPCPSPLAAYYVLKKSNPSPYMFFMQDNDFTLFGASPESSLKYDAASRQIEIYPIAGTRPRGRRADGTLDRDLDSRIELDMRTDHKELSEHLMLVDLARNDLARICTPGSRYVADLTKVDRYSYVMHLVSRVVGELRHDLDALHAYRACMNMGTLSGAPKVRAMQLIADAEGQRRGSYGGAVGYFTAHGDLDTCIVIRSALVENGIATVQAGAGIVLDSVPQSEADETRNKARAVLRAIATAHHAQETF

[3] = molecular target: Anthranilate synthase component 1 (Salmonella typhimurium (strain LT2 / SGSC1412 / ATCC 700720), UniProt P00898); test: Inhibition of Salmonella Typhimurium anthranilate synthase trpE:trpD […] coexpressing stop codon in trpD gene for encoding aminotransferase activity by spectrophotometry for enzyme-substrate-inhibitor complex; design: species or system Salmonella enterica subsp. enterica serovar Typhimurium
[4] = molecular target: T3, Isochorismate synthase EntC (Escherichia coli K-12) (UniProt P0AEJ2); test: Competitive inhibition of Escherichia coli K12 IS expressed in Escherichia coli BL21(DE3) using chorismate as substrate by double reciprocal plot; outline: as §1
T3 sequence (whole entry): T1 sequence (P0AEJ2 whole entry)

[5] = molecular target: T3, Isochorismate synthase EntC (Escherichia coli K-12); test: Noncompetitive inhibition of Escherichia coli K12 IS expressed in Escherichia coli BL21(DE3) by double reciprocal plot in presence of cofactor Mg2+
Outline: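 IS (75 nM) in an EntB/LDH coupled assay, with NADH loss read at 340 nm, 25 °C. Buffer: 50 mM triethanolamine pH 7.8, 100 μM NADH. Chorismate was held saturating at 200 μM while Mg2+ was varied 5–500 μM. Inhibitor ranged 10 μM–8 mM; the inhibition pattern came from initial rates.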

[6] = molecular target: T4, Anthranilate synthase component 1 (Salmonella typhimurium (strain LT2 / SGSC1412 / ATCC 700720)) (UniProt P00898); test: Mixed-type inhibition of Salmonella Typhimurium anthranilate synthase trpE expressed in Escherichia coli BL21(DE3) using chorismate as substrate by double reciprocal plot; details: Salmonella enterica subsp. enterica serovar Typhimurium
T4 sequence (whole entry): T2 sequence (P00898 whole entry)
Outline: (§2)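 S. typhimurium anthranilate synthase partial complex (TrpE2TrpG2), 2.2 nM, in a fluorescence assay read at 390 nm emission, 313 nm excitation, 25 °C. Buffer: 100 mM phosphate pH 7.0, 20 mM L-glutamine, 5 mM MgCl2 (saturating). Reactions were started with enzyme. Inhibitor ranged 10 μM–8 mM; chorismate ranged 0.5–5 KM. Ki versus chorismate came from initial rates.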

[7] = molecular target: T4, Anthranilate synthase component 1 (Salmonella typhimurium (strain LT2 / SGSC1412 / ATCC 700720)); test: Competitive inhibition of Salmonella Typhimurium anthranilate synthase trpE expressed in Escherichia coli BL21(DE3) by double reciprocal plot in presence of cofactor Mg2+; details: Salmonella enterica subsp. enterica serovar Typhimurium
[8] = molecular target: Aminodeoxychorismate synthase component 1 PabB (Escherichia coli K-12) (UniProt P05041); test: Competitive inhibition of Escherichia coli K12 ADCS by double reciprocal plot in presence of cofactor Mg2+
Sequence of Aminodeoxychorismate synthase component 1 PabB (Escherichia coli K-12) (P05041 whole entry, looked up): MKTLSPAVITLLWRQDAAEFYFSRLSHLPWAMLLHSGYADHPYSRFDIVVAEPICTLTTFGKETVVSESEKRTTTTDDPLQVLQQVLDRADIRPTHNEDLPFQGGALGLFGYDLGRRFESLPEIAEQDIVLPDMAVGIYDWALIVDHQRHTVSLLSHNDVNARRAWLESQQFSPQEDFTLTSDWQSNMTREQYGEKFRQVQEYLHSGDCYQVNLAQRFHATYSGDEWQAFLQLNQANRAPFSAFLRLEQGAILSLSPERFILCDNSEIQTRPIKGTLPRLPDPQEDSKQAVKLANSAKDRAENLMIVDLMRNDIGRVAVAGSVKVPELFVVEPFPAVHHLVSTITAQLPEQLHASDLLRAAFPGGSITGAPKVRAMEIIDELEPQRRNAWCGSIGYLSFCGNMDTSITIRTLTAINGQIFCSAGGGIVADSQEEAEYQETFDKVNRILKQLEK

[9] = molecular target: Aminodeoxychorismate synthase component 1 PabB (Escherichia coli K-12) (UniProt P05041); test: Competitive inhibition of Escherichia coli K12 ADCS using chorismate as substrate by double reciprocal plot
[10] = molecular target: T4, Anthranilate synthase component 1 (Salmonella typhimurium (strain LT2 / SGSC1412 / ATCC 700720)); test: Noncompetitive inhibition of Salmonella Typhimurium anthranilate synthase trpE expressed in Escherichia coli BL21(DE3) using chorismate as substrate by double reciprocal plot; details: Salmonella enterica subsp. enterica serovar Typhimurium; outline: as §2
[11] = molecular target: Aminodeoxychorismate synthase component 1 PabB (Escherichia coli K-12) (UniProt P05041); test: Noncompetitive inhibition of Escherichia coli K12 ADCS by double reciprocal plot in presence of cofactor Mg2+
[12] = molecular target: Aminodeoxychorismate synthase component 1 PabB (Escherichia coli K-12) (UniProt P05041); test: Noncompetitive inhibition of Escherichia coli K12 ADCS using chorismate as substrate by double reciprocal plot

Compound | Ki [1] | Ki [2] | Ki [3] | Activity [4] | Activity [5] | Activity [6] | Activity [7] | Activity [8] | Activity [9] | Activity [10] | Activity [11] | Activity [12]
NC(=O)c1cccc(OCC(=O)O)c1 | 2600 µM | 760 µM | 2600 µM | Active | Active | Active | Active | Active | Active |  |  | 
Cc1ccc(C(=O)N[C@@H](CSCCCNC(=O)c2cccc(OCC(=O)O)c2)C(=O)N[C@@H](Cc2cccc(Cl)c2)C(N)=O)c([N+](=O)[O-])c1O | 150 µM | 96 µM |  | Active | Active | Active | Active | Active | Active |  |  | 
CC(C(=O)N[C@@H](CCCNC(=O)c1cccc(OCC(=O)O)c1)C(=O)NCCc1cccc2c1oc1c(CCC(N)=O)cccc12)c1ccc([N+](=O)[O-])cc1 (stereo not given in full) | 190 µM | 250 µM | 110 µM | Active | Active | Active | Active | Active | Active |  |  | 
NC(=O)C1(NC(=O)[C@H](CCCNC(=O)c2cccc(OCC(=O)O)c2)NC(=O)c2ccc(Oc3ccccc3)cc2)CCS(=O)(=O)CC1 | 170 µM | 570 µM | 1020 µM | Active | Active | Active | Active | Active | Active |  |  | 
Cc1ccc(C(=O)N[C@@H](CCCNC(=O)c2cccc(OCC(=O)O)c2)C(=O)N[C@@H](Cc2ccc(C#N)cc2)C(N)=O)c([N+](=O)[O-])c1O | 260 µM | 28 µM | 81 µM | Active | Active | Active | Active | Active | Active |  |  | 
Cc1ccc(C(=O)N[C@@H](CCCCNC(=O)c2cccc(OCC(=O)O)c2)C(=O)N[C@@H](Cc2cccc(Cl)c2)C(N)=O)c([N+](=O)[O-])c1O | 210 µM | 20 µM | 54 µM | Active | Active | Active | Active | Active | Active |  |  | 
NC(=O)C1(NC(=O)[C@H](CCCNC(=O)c2cccc(OCC(=O)O)c2)NC(=O)c2ncccc2C(=O)c2ccccc2)CCCCC1 | 430 µM | 490 µM | 1080 µM | Active | Active | Active | Active | Active | Active |  |  | 
Cc1ccc(C(=O)N[C@@H](C)C(=O)N[C@@H](Cc2cccc(Cl)c2)C(N)=O)c([N+](=O)[O-])c1O | 500 µM | 200 µM |  | Active | Active |  |  |  |  | Active | Active | Active
Cc1ccc(C(=O)N[C@@H](CCCCN)C(=O)N[C@@H](Cc2cccc(Cl)c2)C(N)=O)c([N+](=O)[O-])c1O | 790 µM | 110 µM |  | Active | Active |  |  |  |  |  | Active | Active
O=C(O)COc1cccc(C(=O)O)c1 | 1300 µM | 210 µM | 550 µM | Active | Active | Active | Active | Active | Active |  |  | 
Cc1ccc(C(=O)N[C@@H](CCCNC(=O)c2cccc(OCC(=O)O)c2)C(=O)N[C@@H](Cc2cccc(Cl)c2)C(N)=O)c([N+](=O)[O-])c1O | 360 µM | 41 µM |  | Active | Active |  | Active |  | Active |  |  | 
